Data reported in ChEMBL document CHEMBL1914334, “Discovery and characterization of potent and selective 4-oxo-4-(5-(5-phenyl-1,2,4-oxadiazol-3-yl)indolin-1-yl)butanoic acids as S1P₁ agonists” (Bioorg Med Chem Lett, 2011).
pEC50: −log10 of the molar value. Active and inactive are the calls of the source. The calls are words filed in the database; no cut-off is given here.

Test system: Mus musculus
Assay: Immunomodulatory activity BALB/C mouse assessed as induction of lymphopenia at 0.3 to 3 mg/kg, po after 8 hrs
Format: functional, organism-based
Settings: not given
Method in brief: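 Male BALB/c mice were dosed orally at 0.3, 1.0 or 3.0 mg/kg, or with vehicle (0.5% methylcellulose in water). Blood lymphocytes were followed over time post-dose (mean ± SD). Observed values were fitted with an indirect PK/PD model.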
With `CC(C)Oc1ccc(-c2nc(-c3ccc4c(c3)CCN4C(=O)CCC(=O)O)no2)cc1C#N` the Activity was “Active”.

Test system: not listed separately
Assay: Aqueous solubility of the compound
Format: physicochemical
Settings: buffer
`N[C@@H](CC(=O)N1CCc2cc(-c3noc(-c4cc(C(F)(F)F)cc(C(F)(F)F)c4)n3)ccc21)C(=O)O` showed a solubility of less than 10 µg/mL.

Target: T1, Sphingosine 1-phosphate receptor 1 (Homo sapiens, UniProt P21453)
T1 sequence (P21453 whole entry): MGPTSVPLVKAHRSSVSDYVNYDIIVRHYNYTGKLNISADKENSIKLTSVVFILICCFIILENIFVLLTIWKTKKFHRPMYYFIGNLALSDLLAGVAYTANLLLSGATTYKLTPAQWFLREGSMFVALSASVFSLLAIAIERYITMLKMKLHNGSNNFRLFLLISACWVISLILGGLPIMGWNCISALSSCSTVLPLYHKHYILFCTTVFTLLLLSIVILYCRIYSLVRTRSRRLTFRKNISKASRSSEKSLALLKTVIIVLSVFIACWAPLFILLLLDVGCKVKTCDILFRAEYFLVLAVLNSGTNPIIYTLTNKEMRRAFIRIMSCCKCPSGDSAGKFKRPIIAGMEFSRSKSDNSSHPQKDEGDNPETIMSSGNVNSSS
Assay: Agonist activity at human S1P1 receptor
Format: functional
Settings: not given
Method in brief: (§1)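 Human S1P₁ cAMP HTRF read-out; each EC₅₀ is the mean of three or more replicates.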
For `FC(F)(F)c1cc(-c2nc(-c3ccc4[nH]ncc4c3)no2)cc(C(F)(F)F)c1`, the pEC50 was 8.03. In the case of `CCN(c1ccc2[nH]ncc2c1)S(=O)(=O)c1cc(C(F)(F)F)cc(C(F)(F)F)c1`, the pEC50 was 6.43. `C=CCN(c1ccccc1)S(=O)(=O)c1cc(Cl)cc(Cl)c1` gave a pEC50 of 8.17.

Target: T1, Sphingosine 1-phosphate receptor 1
Assay: Agonist activity at recombinant human S1P1 receptor expressed in HEK293 cells after 2 hrs by beta-arrestin assay
Format: functional, cell-based
Settings: not given
For `CC(C)Oc1ccc(-c2nc(-c3ccc4c(c3)CCN4C(=O)CCC(=O)O)no2)cc1C#N`, the pEC50 was 8.17.

Target: T1, Sphingosine 1-phosphate receptor 1
Assay: Agonist activity at human S1P1 receptor expressed in HEK293 cells assessed as inhibition of forskolin-stimulated cAMP production after 1 hr by HTRF assay
Format: functional, cell-based
Settings: not given
Method in brief: as §1
Compound `O=C(O)CCN1CCc2cc(-c3noc(-c4cc(C(F)(F)F)cc(C(F)(F)F)c4)n3)ccc21` has a pEC50 of 8.21. Compound `O=C(O)CCC(=O)N1CCc2cc(-c3noc(-c4ccc(Cl)c(OC(F)(F)F)c4)n3)ccc21` has a pEC50 of 8.28. For `FC(F)(F)c1cc(-c2nc(N3CCc4[nH]ncc4C3)no2)cc(C(F)(F)F)c1`, the pEC50 was 7.62. `COc1ccc(-c2nc(-c3ccc4c(c3)CCN4C(=O)CCC(=O)O)no2)cc1OC(F)(F)F` showed a pEC50 of 9.00. For `O=C(O)CCn1ncc2cc(-c3noc(-c4cc(C(F)(F)F)cc(C(F)(F)F)c4)n3)ccc21`, the pEC50 was 8.01. Work on `FC(F)(F)c1cc(-c2nc(-c3ccc4[nH]ccc4c3)no2)cc(C(F)(F)F)c1` yielded a pEC50 of 7.12. Compound `O=C(O)CCCC(=O)N1CCc2cc(-c3noc(-c4cc(C(F)(F)F)cc(C(F)(F)F)c4)n3)ccc21` has a pEC50 of 8.18. Work on `COc1ccc(-c2nc(-c3ccc4c(c3)CCN4C(=O)CCC(=O)O)no2)cc1C` yielded a pEC50 of 7.74. `COc1cc(C#N)cc(-c2nc(-c3ccc4c(c3)CCN4C(=O)CCC(=O)O)no2)c1` gave a pEC50 of 7.99. Compound `CC(C)Oc1ccc(-c2nc(-c3ccc4c(c3)CCN4C(=O)CCC(=O)O)no2)cc1Br` has a pEC50 of 8.40. For `COc1ccc(-c2nc(-c3ccc4c(c3)CCN4C(=O)CCC(=O)O)no2)cc1C#N`, the pEC50 was 8.20. Compound `FC(F)(F)c1cc(-c2nc(-c3ccc4[nH]ncc4c3)no2)cc(C(F)(F)F)c1` has a pEC50 of 8.14. In the case of `O=C(O)CCC(=O)n1ccc2cc(-c3noc(-c4cc(C(F)(F)F)cc(C(F)(F)F)c4)n3)ccc21`, the pEC50 was 7.39. For `COc1ccc(-c2nc(-c3ccc4c(c3)CCN4C(=O)CCC(=O)O)no2)cc1Cl`, the pEC50 was 7.96. With `N#Cc1cc(-c2nc(-c3ccc4c(c3)CCN4C(=O)CCC(=O)O)no2)ccc1OC1CCCC1` the pEC50 was 7.74. With `CC(C)Oc1ccc(-c2nc(-c3ccc4c(c3)CCN4C(=O)CCC(=O)O)no2)cc1C#N` the pEC50 was 8.96. For `FC(F)(F)c1cc(-c2nc(N3CCc4[nH]cnc4C3)no2)cc(C(F)(F)F)c1`, the pEC50 was 6.39. Work on `COc1ccc(-c2nc(-c3ccc4c(c3)CCN4C(=O)CCC(=O)O)no2)cc1C(F)(F)F` yielded a pEC50 of 7.96. With `O=C(O)CCC(=O)N1CCc2cc(-c3noc(-c4ccc(C5CCCC5)c(Cl)c4)n3)ccc21` the pEC50 was 9.09. In the case of `COC(=O)CCCCn1cc2cc(-c3noc(-c4cc(C(F)(F)F)cc(C(F)(F)F)c4)n3)ccc2n1`, the pEC50 was 6.53. `CCc1ccc(-c2nc(-c3ccc4c(c3)CCN4C(=O)CCC(=O)O)no2)cc1C(F)(F)F` gave a pEC50 of 8.57. `COc1ccc2c(c1)CCN(c1noc(-c3cc(C(F)(F)F)cc(C(F)(F)F)c3)n1)C2` gave a pEC50 of 9.00. Work on `O=C(O)CCC(=O)N1CCc2cc(-c3noc(-c4ccc(OC(F)(F)F)cc4)n3)ccc21` yielded a pEC50 of 7.17. `N[C@@H](CC(=O)N1CCc2cc(-c3noc(-c4cc(C(F)(F)F)cc(C(F)(F)F)c4)n3)ccc21)C(=O)O` gave a pEC50 of 8.79. Compound `CC[C@H](C)Oc1ccc(-c2nc(-c3ccc4c(c3)CCN4C(=O)CCC(=O)O)no2)cc1Cl` has a pEC50 of 7.35. With `O=C(O)CCCCn1cc2cc(-c3noc(-c4cc(C(F)(F)F)cc(C(F)(F)F)c4)n3)ccc2n1` the pEC50 was 8.38. For `FC(F)(F)c1cc(-c2nc(-c3ccc4c(c3)CCN4)no2)cc(C(F)(F)F)c1`, the pEC50 was 7.43. With `O=C(O)CCCn1ncc2c1CCN(c1noc(-c3cc(C(F)(F)F)cc(C(F)(F)F)c3)n1)C2` the pEC50 was 6.43. Compound `CCc1ccc(-c2nc(-c3ccc4c(c3)CCN4C(=O)CCC(=O)O)no2)cc1S(C)(=O)=O` has a pEC50 of 7.42. `O=C(O)CC(=O)N1CCc2cc(-c3noc(-c4cc(C(F)(F)F)cc(C(F)(F)F)c4)n3)ccc21` gave a pEC50 of 6.99. Compound `FC(F)(F)c1cc(-c2nc(-c3ccc4[nH]cnc4c3)no2)cc(C(F)(F)F)c1` has a pEC50 of 8.37. With `O=C(O)CCc1nc2cc(-c3noc(-c4cc(C(F)(F)F)cc(C(F)(F)F)c4)n3)ccc2[nH]1` the pEC50 was 8.92. Compound `COc1cc(-c2nc(-c3ccc4c(c3)CCN4C(=O)CCC(=O)O)no2)ccc1OC(F)F` has a pEC50 of 8.82. With `O=C(O)COc1ccc2c(c1)CCN(c1noc(-c3cc(C(F)(F)F)cc(C(F)(F)F)c3)n1)C2` the pEC50 was 7.27. In the case of `CCOC(=O)CCn1ncc2cc(-c3noc(-c4cc(C(F)(F)F)cc(C(F)(F)F)c4)n3)ccc21`, the pEC50 was less than 7.00. Compound `O=C(O)CCCn1ncc2cc(-c3noc(-c4cc(C(F)(F)F)cc(C(F)(F)F)c4)n3)ccc21` has a pEC50 of 8.31. `O=C(O)CCC(=O)N1CCc2cc(-c3noc(-c4ccc(-c5cccs5)c(C(F)(F)F)c4)n3)ccc21` gave a pEC50 of 8.89.

Test system: not listed separately
Assay: Half life in human
Format: ADME, organism-based
Settings: in vivo
`CCCCCCCCc1ccc(CCC(N)(CO)CO)cc1.Cl` [FINGOLIMOD HYDROCHLORIDE] showed a half-life of 144 h.

Test system: Mus musculus
Assay: Immunomodulatory activity BALB/C mouse assessed as induction of lymphopenia at 1 mg/kg, po after 5 hrs
Format: functional, organism-based
Set-up: dose 1 mg/kg
Settings: not given
Method in brief: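 Male BALB/c mice were given a single oral dose of 1.0 mg/kg or vehicle (0.5% methylcellulose). Blood lymphocytes were counted at one time point, 5 h post-dose, with n = 6 per dose group (mean ± SD). Lowering was judged relative to the vehicle group.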
For `O=C(O)CCc1nc2cc(-c3noc(-c4cc(C(F)(F)F)cc(C(F)(F)F)c4)n3)ccc2[nH]1`, the Activity was “inactive”.
